Laboratory results reported in ChEMBL document CHEMBL4219124, “Alleviating CYP and hERG liabilities by structure optimization of dihydrofuran-fused tricyclic benzo[d]imidazole series - Potent, selective and orally efficacious microsomal prostaglandin E synthase-1 (mPGES-1) inhibitors: Part-2” (Bioorg Med Chem Lett, 2018).

Legend:
[1] = Metabolic stability in rat liver microsomes assessed as parent compound remaining at 1 uM after 60 mins in presence of NADPH by LC-MS/MS analysis; format: ADME, microsome; settings: read-out: Stability
Outline: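 Compound incubated 60 min at 37 °C with human, rat or guinea pig liver microsomes; percent parent remaining, triplicates.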

[2] = Inhibition of recombinant human COX2 assessed as decrease in PGE2 production at 10 uM using arachidonic acid as substrate preincubated for 15 mins prior to substrate addition for 5 mins relative to control; settings: recombinant COX2, probe arachidonic acid
[3] = Inhibition of guinea pig mPGES1 expressed in CHO cells assessed as reduction in PGE2 production using PGH2 as substrate incubated for 10 mins followed by substrate addition measured for 1 min; design: species or system Cavia porcellus
Outline: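 Guinea pig mPGES-1 enzyme assay, run the same way as the human enzyme assay. IC50 for inhibition of PGE2 formation, read from curves built on at least two experiments, each in duplicate.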

[4] = molecular target: T1, Prostacyclin synthase (Homo sapiens) (UniProt Q16647); assay: Inhibition of recombinant human PGIS expressed in CHO cells at 10 uM relative to control; format: cell-based
T1 sequence (whole entry): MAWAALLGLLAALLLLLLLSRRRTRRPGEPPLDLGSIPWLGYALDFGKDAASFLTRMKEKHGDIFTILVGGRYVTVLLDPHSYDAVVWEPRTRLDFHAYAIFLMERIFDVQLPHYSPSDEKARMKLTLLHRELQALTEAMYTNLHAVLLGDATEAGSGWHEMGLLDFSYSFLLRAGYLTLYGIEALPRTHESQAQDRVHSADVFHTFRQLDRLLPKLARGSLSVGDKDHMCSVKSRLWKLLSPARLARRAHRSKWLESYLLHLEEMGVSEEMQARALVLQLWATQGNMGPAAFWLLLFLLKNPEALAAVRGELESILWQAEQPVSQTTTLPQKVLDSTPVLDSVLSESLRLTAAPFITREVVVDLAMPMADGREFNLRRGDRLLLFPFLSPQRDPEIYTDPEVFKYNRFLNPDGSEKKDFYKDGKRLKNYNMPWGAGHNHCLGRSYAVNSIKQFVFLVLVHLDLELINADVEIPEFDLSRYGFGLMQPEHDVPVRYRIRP

[5] = molecular target: T2, Thromboxane-A synthase (Homo sapiens) (UniProt P24557); assay: Inhibition of TXAS (unknown origin) at 10 uM relative to control
T2 sequence (whole entry): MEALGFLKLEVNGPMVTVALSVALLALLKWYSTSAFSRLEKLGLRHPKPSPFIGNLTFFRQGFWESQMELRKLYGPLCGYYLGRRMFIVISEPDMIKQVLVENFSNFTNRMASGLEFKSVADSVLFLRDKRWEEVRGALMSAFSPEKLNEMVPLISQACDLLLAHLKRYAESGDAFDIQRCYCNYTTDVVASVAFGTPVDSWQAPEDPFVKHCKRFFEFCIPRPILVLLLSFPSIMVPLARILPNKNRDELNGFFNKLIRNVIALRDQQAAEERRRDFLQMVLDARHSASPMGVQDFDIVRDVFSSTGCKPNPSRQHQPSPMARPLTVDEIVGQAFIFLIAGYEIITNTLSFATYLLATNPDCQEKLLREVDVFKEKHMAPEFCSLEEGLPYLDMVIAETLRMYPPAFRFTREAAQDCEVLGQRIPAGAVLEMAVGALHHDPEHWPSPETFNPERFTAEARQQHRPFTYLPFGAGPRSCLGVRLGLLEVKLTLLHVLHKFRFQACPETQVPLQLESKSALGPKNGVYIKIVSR
Outline: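 Selectivity panel against other prostanoid-pathway enzymes. % inhibition values are means of at least two experiments, each in duplicate.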

[6] = Ratio of drug uptake in brain to plasma of Dunkin-Hartley guinea pig at 10 mg/kg, po; format: ADME, organism-based, Cavia porcellus; settings: for Kp: Dunkin-Hartley, brain/plasma, read-out: BPR
[7] = Tmax in Dunkin-Hartley guinea pig at 10 mg/kg, po; format: ADME, organism-based, Cavia porcellus; settings: in vivo
Outline: (§1)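 Tmax from oral 10 mg/kg dosing. Rat: male Sprague-Dawley, 0.5% MC suspension, n = 3. Guinea pig: 20% NMP + 0.5% MC suspension, n = 3. Dog and monkey: 2.5 μL/mL Tween 80 + 0.5% MC suspension.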

[8] = Cmax in Sprague-Dawley rat at 10 mg/kg, po; format: ADME, organism-based; design: dose 10 mg/kg, route oral; settings: in vivo
Outline: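 Single oral dose of 10 mg/kg. Cmax and AUC0-24 taken from the oral arm. Rat: male Sprague-Dawley, dosed in 0.5% methylcellulose suspension, mean ± SD (n = 3). Guinea pig: 20% NMP + 0.5% MC suspension, mean ± SD (n = 3). Dog and cynomolgus monkey: 2.5 μL/mL Tween 80 + 0.5 (w/v) MC suspension.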

[9] = Protein binding in dog plasma at 10 uM after 5 hrs by equilibrium dialysis based LC-MS/MS analysis; format: ADME, cell-free, Canis lupus familiaris; settings: read-out: PPB (converted)
Outline: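 Equilibrium dialysis at 10 μM compound; result expressed as percent bound.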

[10] = Half life in Sprague-Dawley rat at 10 mg/kg, po; format: ADME, organism-based; settings: in vivo
Outline: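 Half-life calculated from plasma profiles after oral dosing at 10 mg/kg. Rat: male Sprague-Dawley, 0.5% methylcellulose suspension, n = 3. Dog and cynomolgus monkey: Tween 80 (2.5 μL/mL) + 0.5 (w/v) MC suspension.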

[11] = molecular target: T3, Nuclear receptor subfamily 1 group I member 2 (Homo sapiens, UniProt O75469); assay: Activation of human PXR at 10 uM relative to rifampicin; format: ADME
T3 sequence (O75469 whole entry): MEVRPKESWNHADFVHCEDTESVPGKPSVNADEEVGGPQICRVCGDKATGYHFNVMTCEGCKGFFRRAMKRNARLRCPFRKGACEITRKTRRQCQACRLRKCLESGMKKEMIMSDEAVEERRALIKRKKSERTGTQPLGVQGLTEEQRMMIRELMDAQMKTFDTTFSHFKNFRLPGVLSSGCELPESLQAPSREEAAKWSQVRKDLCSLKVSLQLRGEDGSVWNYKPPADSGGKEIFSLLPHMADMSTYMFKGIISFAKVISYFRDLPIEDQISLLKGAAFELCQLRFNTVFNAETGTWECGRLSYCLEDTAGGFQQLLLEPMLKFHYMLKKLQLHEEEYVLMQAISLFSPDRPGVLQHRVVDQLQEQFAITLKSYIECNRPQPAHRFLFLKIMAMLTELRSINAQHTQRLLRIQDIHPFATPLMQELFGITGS
Outline: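 Activation of human PXR with test compound at 10 µM, expressed relative to the rifampicin effect.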

[12] = Apparent volume of distribution in Sprague-Dawley rat at 1 mg/kg, iv; format: ADME, organism-based; settings: in vivo, read-out: Vz
Outline: (§2)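 Intravenous dose of 1 mg/kg; clearance and Vz derived from the i.v. arm. Rat (male Sprague-Dawley) vehicle 20% NMP + 20% ethanol + 60% PEG 200, mean ± SD (n = 3). Dog vehicle 20% NMP + 20% EtOH + 10% PG + 50% PEG 200:water (3:2). Monkey vehicle 10% NMP + 10% ethanol + 10% PEG + 70% PEG200:water (3:2).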

[13] = Tmax in Beagle dog at 10 mg/kg, po; format: ADME, organism-based, Canis lupus familiaris; settings: in vivo; outline: as §1
[14] = Tmax in Sprague-Dawley rat at 10 mg/kg, po; format: ADME, organism-based; settings: in vivo; outline: as §1
[15] = Apparent volume of distribution in Beagle dog at 1 mg/kg, iv; format: ADME, organism-based, Canis lupus familiaris; settings: in vivo, read-out: Vz; outline: as §2

CC1(C)Cc2c(c(C(=O)Nc3cc(C(F)(F)F)ccc3F)cc3nc(Nc4c(F)cccc4Cl)[nH]c23)O1
remaining at 1 h, 1 µM [1]: 96% | inhibition at 5 min, 10 µM [2]: 28.7% | IC50 [3]: 0.014 µM | inhibition [4]: 5.6% | inhibition [5]: 4.6%

CC1(C)Cc2c(c(C(=O)Nc3ccc(F)c(C(F)(F)F)c3)cc3nc(Nc4c(F)cccc4Cl)[nH]c23)O1
Kp [6]: 0.44 | remaining at 1 h, 1 µM [1]: 91% | Tmax [7]: 2 h | Cmax [8]: 995 ng/mL | fraction unbound at 5 h, 10 µM [9]: 0.009 | half-life [10]: 4 h | Activity [11]: 34% | Vd [12]: 3.85 L/kg | Tmax [13]: 12 h | inhibition at 5 min, 10 µM [2]: 23.1% | Tmax [14]: 2 h | IC50 [3]: 0.024 µM | Vd [15]: 1.94 L/kg | inhibition [4]: 2.5% | inhibition [5]: 25.5%

Cc1cccc(Cl)c1Nc1nc2cc(C(=O)Nc3cc(C(F)F)ccc3F)c3c(c2[nH]1)CC(C)(C)O3
remaining at 1 h, 1 µM [1]: 87% | inhibition at 5 min, 10 µM [2]: 43.2% | IC50 [3]: 0.046 µM | inhibition [4]: 20.1% | inhibition [5]: 17.2%

CC1(C)Cc2c(c(C(=O)Nc3ccc(C(F)(F)F)cn3)cc3nc(Nc4c(Cl)cccc4Cl)[nH]c23)O1
Kp [6]: 0.58 | remaining at 1 h, 1 µM [1]: 88% | Tmax [7]: 12 h | Cmax [8]: 344 ng/mL | fraction unbound at 5 h, 10 µM [9]: 0.008 | half-life [10]: 2.7 h | Activity [11]: 46% | Vd [12]: 3.77 L/kg | Tmax [13]: 12 h | inhibition at 5 min, 10 µM [2]: 35.9% | Tmax [14]: 4 h | IC50 [3]: 0.012 µM | Vd [15]: 5.4 L/kg | inhibition [4]: 4.3% | inhibition [5]: 1.3%

Cc1cccc(Cl)c1Nc1nc2cc(C(=O)Nc3cc(C(F)(F)F)ccc3F)c3c(c2[nH]1)CC(C)(C)O3
BPR ([6]; brain, BLD = below limit of detection): Bld | remaining at 1 h, 1 µM [1]: 97% | Tmax [7]: 1 h | Cmax [8]: 210 ng/mL | fraction unbound at 5 h, 10 µM [9]: 0.003 | half-life [10]: 7 h | Activity [11]: 57% | Vd [12]: 4.84 L/kg | Tmax [13]: 8 h | inhibition at 5 min, 10 µM [2]: 31% | Tmax [14]: 4 h | IC50 [3]: 0.019 µM | Vd [15]: 9.17 L/kg | inhibition [4]: 7.5% | inhibition [5]: 0.87%

Cn1c(Nc2c(F)cccc2Cl)nc2cc(C(=O)Nc3cccc(C(F)(F)F)c3)c3c(c21)CC(C)(C)O3
remaining at 1 h, 1 µM [1]: 89% | inhibition at 5 min, 10 µM [2]: 6.5% | IC50 [3]: 0.0043 µM | inhibition [4]: 3.9% | inhibition [5]: 22.1%
